Screens: PubChem, Sanford-Burnham Center for Chemical Genomics
This is a sample that favours compounds with a hit; in the whole collection about 1.5% have one here.
EBI2 block = antagonists of human EBI2 receptor; P32249; EBI2 beta-arrestin recruitment, luminescence, 7a,25-OHC stimulated; inhibition, % at 5 µM; 0.81% of 360,000 active; AID 651636; in the data active = inhibition above about 38%;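 also: enzyme fragment complementation signal reports receptor beta-arrestin coupling in cells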
Target sequence (P32249 whole entry, looked up, the tested form may be a part): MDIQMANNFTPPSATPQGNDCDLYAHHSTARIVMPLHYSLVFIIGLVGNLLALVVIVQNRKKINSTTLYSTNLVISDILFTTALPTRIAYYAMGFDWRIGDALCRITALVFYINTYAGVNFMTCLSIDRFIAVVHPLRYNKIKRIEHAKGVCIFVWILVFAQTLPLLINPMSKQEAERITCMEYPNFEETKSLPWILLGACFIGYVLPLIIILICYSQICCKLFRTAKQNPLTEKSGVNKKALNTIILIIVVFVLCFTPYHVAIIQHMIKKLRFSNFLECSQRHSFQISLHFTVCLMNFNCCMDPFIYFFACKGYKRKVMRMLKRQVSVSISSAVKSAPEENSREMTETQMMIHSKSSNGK
APJ antag = antagonists of human APJ apelin receptor; P35414; CHO-K1 APJ beta-arrestin complementation, luminescence; inhibition, % at 20 µM; 0.32% of 330,000 active; AID 2521;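 active = inhibition above about 40% at 20 µM, limit read from the data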;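 also: cells challenged with 10 nM apelin-13 agonist together with compound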
CXCR6 inh = CXCR6 (human) receptor inhibition. inhibition, % at 20 µM. O00574. 0.36% of 360,000 active. CHO-K1 PathHunter CXCR6 beta-arrestin, luminescence; in the data active = inhibition above about 34%, passing the limit was not always enough;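 also: antagonist mode with CXCL16 agonist at 10 nM final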
Target sequence (O00574 whole entry, looked up): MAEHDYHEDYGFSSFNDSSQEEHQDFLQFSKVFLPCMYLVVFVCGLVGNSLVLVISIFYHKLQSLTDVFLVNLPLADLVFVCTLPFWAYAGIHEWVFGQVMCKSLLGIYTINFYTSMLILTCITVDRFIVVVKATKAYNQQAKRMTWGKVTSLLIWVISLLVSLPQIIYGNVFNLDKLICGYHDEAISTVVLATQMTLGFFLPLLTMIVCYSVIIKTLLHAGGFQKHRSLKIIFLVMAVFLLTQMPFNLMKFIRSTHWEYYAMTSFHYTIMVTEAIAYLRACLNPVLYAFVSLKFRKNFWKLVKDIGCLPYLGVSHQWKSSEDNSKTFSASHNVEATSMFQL
CCR6 antag = antagonists of human CCR6 receptor. AID 493098. inhibition, % at 20 µM. CHO-K1 CCR6 PathHunter beta-arrestin, luminescence, CCL20-stimulated. 0.49% of 340,000 active. P51684;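 active = compounds whose inhibition of the agonist-driven luminescence signal at 20 µM reaches about 50%, limit read from the data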;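 also: cells stimulated with CCL20 at 14 nM final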
APJ agonist = APJ receptor agonism. P35414. CHO-K1 APJ PathHunter beta-arrestin, luminescence; 0% DMSO wells, 100% apelin. activation, % at 20 µM. 0.11% of 330,000 active. AID 2520;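 active = activation more than six SD over the plate average, tested at 20 µM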
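Material: engineered CHO-K1 APJ arrestin reporter cells; amount: 1000 CHO-K1 reporter cells seeded per well; incubation: compound stimulation 90 min at 25 °C, detection 60 min; signal: luminescent beta-gal fragment complementation, chemiluminescent substrate; read-out basis: APJ agonist activity; controls: DMSO-only wells as negative, 10 nM Apelin-13 as positive control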
APJ antag confirm = confirmation of human APJ apelin receptor antagonists; 66% of 950 active; shares compounds with APJ antag; APJ beta-arrestin recruitment, luminescence, antagonist mode; inhibition, % at 20 µM; in the data active = inhibition above about 50%
Numbers stand for hits; 0 = inactive; - = no result given.

SMILES | EBI2 block | APJ antag | CXCR6 inh | CCR6 antag | APJ agonist | APJ antag confirm
O=C(Oc1ccccc1/C=C\C(=O)c1cc2ccccc2o1)c1cccc(F)c1 | 0 | 0 | 0 | 0 | 0 | -
O=C1OCC(CO)(CO)N=C1NNc1ccc(Cl)c(Cl)c1 | 0 | 55 | 0 | 0 | 0 | 67
COc1cc(C(=O)N/N=C(\c2ccccc2)c2ccccn2)cc(OC)c1OC | 0 | 43 | 63 | 90 | 0 | 73
O=C(C[N+]1(CC#Cc2ccccc2)CCCCC1)c1ccc(Cl)cc1 | 0 | 57 | 0 | 0 | 0 | 0
O=C(Nc1cccc([N+](=O)[O-])c1)Nc1ccc2c(c1)OCCO2 | 0 | 42 | 0 | 0 | 0 | 0
C=CCN1C(=O)CS/C1=N/c1nccs1 | 0 | 0 | 0 | 0 | 0 | -
CCCN(CCC)C(=S)NC(=O)c1ccc(-c2ccccc2)cc1 | 0 | 45 | 0 | 0 | 0 | 0
COc1ccc(N(CC(=O)Nc2ccccc2OC)S(=O)(=O)c2ccc(OC)c(OC)c2)cc1 | 0 | 0 | 0 | 0 | 0 | -
O=S(=O)(O)c1cccc(N=Nc2c(O)ccc3ccccc23)c1 | 0 | 49 | 0 | 0 | 0 | 58
CCOC(CNC(=O)c1cccn2c(=O)c3cc(Cl)ccc3nc12)OCC | 0 | 50.5 | 0 | 0 | 0 | 0
C[C@H](CO)N1C[C@H](C)[C@@H](CN(C)C(=O)Cc2ccccc2)OCCCC[C@H](C)Oc2ccc(NC(=O)NC3CCCCC3)cc2C1=O | 0 | - | 0 | - | - | -
O=[N+]([O-])c1ccc(/C=N/Nc2nc(NCc3ccccc3)nc(N3CCOCC3)n2)cc1 | 0 | 0 | 0 | 0 | 0 | -
CCOc1ccc(C(=O)NC(=S)N(Cc2ccccc2)Cc2ccccc2)cc1 | 0 | - | 0 | 0 | - | -
Cc1c(C)n(Cc2ccccc2)c2ccc(C(=O)OCCN(C)C)cc12 | 0 | 0 | 0 | 0 | 0 | -
COc1ccccc1-c1cc(C(=O)N2CCN(c3ccccc3OC)CC2)no1 | 0 | 0 | 0 | 0 | 0 | -
Cc1cccc(C)c1-n1nnnc1C(c1ccnc2ccccc12)N1CCN(C/C=C/c2ccccc2)CC1 (configuration not stated) | 0 | - | 0 | - | - | -
CCOc1ccc(/C=C2/SC(=O)NC2=S)cc1 | 0 | 0 | 0 | 0 | 0 | -
Cc1noc(C)c1C(=O)NNc1ccc(C(C)C)cc1 | 0 | 46.7 | 0 | 0 | 0 | 102.3
Cc1ccc(C(=O)NNC(=O)CCN2C(=O)C3CCCCC3C2=O)cc1 (configuration not stated) | 0 | 0 | 0 | 0 | 0 | -
COc1ccc2oc(C(=O)OCC(=O)NC3CCS(=O)(=O)C3)c(C)c2c1 (configuration not stated) | 0 | - | 0 | - | - | -
CCOc1cc(/C=C2\NC(=O)NC2=O)cc([N+](=O)[O-])c1O | 0 | 43 | 0 | 0 | 0 | 0
CCOc1cc(/C=C2/SC(=S)N(Cc3ccccc3)C2=O)ccc1O | 0 | 46 | 43 | 54 | 0 | 87
O=C(/C=C/[C@H]1O[C@@H](n2cnc3c(NC(=O)c4ccccc4)ncnc32)[C@H](O)[C@@H]1O)NCC1CCCO1 (some centres not stated) | 0 | - | 0 | - | - | -
Cc1cccc(N=Nc2ccc(O)c3ncccc23)c1 | 0 | 41.8 | 0 | 0 | 0 | 83.1
Cc1ccc(C(=O)COC(=O)CNC(=O)Cc2ccccc2)cc1[N+](=O)[O-] | 0 | 45 | 0 | 68 | 0 | 62
SMILES | EBI2 block | APJ antag | CXCR6 inh | CCR6 antag | APJ agonist | APJ antag confirm
COC(=O)c1ccc(NC(=O)c2cc[n+](Cc3ccccc3)cc2)cc1 | 0 | 0 | 0 | 0 | 0 | -
COc1ccccc1CN1C(=NC(=O)CCC2CCCC2)SC2CS(=O)(=O)CC21 (configuration not stated) | 0 | 47 | 0 | 0 | 0 | 0
CN(C(=O)CSc1n[nH]c(-c2cccs2)n1)C1CCS(=O)(=O)C1 (configuration not stated) | 0 | 0 | 0 | 0 | 0 | -
CCOc1cc(/C=C2\CN(CC)C/C(=C\c3ccc(O)c(OCC)c3)C2=O)ccc1O | 0 | 48 | 0 | 0 | 0 | 101
O=C(C[N+]1(CC#Cc2ccccc2)CCOCC1)c1ccc(Cl)cc1 | 0 | 90 | 42 | 62 | 0 | 108
Cc1ccc(C)c(S(=O)(=O)N2CCN(C(=O)c3cnccn3)CC2)c1 | 0 | 0 | 0 | 0 | 0 | -
[O-]/C(=C(\C(=S)Nc1ccccc1F)[n+]1ccccc1)c1ccc(OC(F)F)cc1 | 0 | 48 | 0 | 0 | 0 | 0
CCOc1ccccc1-c1nc(CN2CCCN(C(=O)c3ccco3)CC2)c(C)o1 | 0 | 0 | 0 | 0 | 0 | -
CC(=O)c1c(C)[nH]c(C(=O)OCC(=O)Nc2cc(C(F)(F)F)ccc2N2CCOCC2)c1C | 0 | 0 | 0 | 0 | 0 | -
CCCCn1c(N)c(N(Cc2ccccc2OC)C(=O)c2ccc(N3CCCC3=O)cc2)c(=O)[nH]c1=O | 0 | 0 | 0 | 0 | 0 | -
COc1ccccc1N1CCN(C(=O)c2c(C)cc(=O)oc2C)CC1 | 0 | 57 | 0 | 0 | 0 | 0
Cc1ccnc2nc(C(=O)Nc3cc(Cl)ccc3N3CCOCC3)nn12 | 0 | 57 | 0 | 0 | 0 | 0
CC12CCC(=O)N1C(C(=O)Nc1ccccc1N1CCOCC1)CS2 (configuration not stated) | 0 | 0 | 0 | 0 | 0 | -
CCN(CC)C(=S)SSC(=S)N(CC)CC | 0 | 71 | 51 | 60 | 0 | 108
O=[N+]([O-])c1cc(Br)cc(/C=N/n2cnnc2)c1O | 0 | 0 | 0 | 0 | 0 | -
Cc1csc(=Nc2ccc(S(=O)(=O)N3CCOCC3)cc2)n1Cc1ccco1 | 0 | 0 | 0 | 0 | 0 | -
N#CC(c1ccccc1O)N1N=C(c2ccccc2)CC1c1ccccc1 (configuration not stated) | 0 | 67 | 0 | 54 | 0 | 0
CC(C)(C)C1C/C(=C/c2ccccn2)C(=O)/C(=C/c2ccccn2)C1 (configuration not stated) | 0 | 44.5 | 0 | 64.6 | 0 | 0
Cc1ccc(-c2cc3c(nn2)-c2ccccc2C3=O)cc1 | 60 | 43 | 0 | 0 | 0 | 147
Cc1ccc(NC(=O)CCNS(=O)(=O)c2ccc3c(c2)CCC(=O)N3)c(Br)c1 | 0 | 41 | 0 | 0 | 0 | 0
Oc1ccc(N=Nc2ccc3c(c2)OCCO3)c2cccnc12 | 0 | 52 | 0 | 51 | 0 | 71
C=CCNC(=O)/C(C#N)=C\c1cc(Cl)c(O)c(OCC)c1 | 0 | - | 0 | 0 | - | -
COc1cc(/C=C2/C(=O)NN(c3ccc(Cl)cc3)C2=O)cc(OC)c1O | 0 | 41 | 0 | 0 | 0 | 0
Cc1ccc(Cl)cc1N1CCN(C(=O)Cc2c(C(=O)O)[nH]c3ccccc23)CC1 | 0 | 0 | 0 | 0 | 0 | -
N#CC(c1cccc(Cl)c1)c1ccc2c(C(F)(F)F)cc(C(F)(F)F)nc2n1 (configuration not stated) | 0 | 46 | 0 | 0 | 0 | 76
Nc1ccc(-c2c3ccc(=O)cc-3oc3cc(O)ccc23)cc1C(=O)O | 0 | 41 | 0 | 0 | 0 | 0
O=C(NNC(=O)c1cccc(Br)c1)Nc1ccc(Cl)cc1 | 0 | 0 | 0 | 0 | 0 | -
COc1cccc(C(=O)NCCS(=O)(=O)N2CCCC(C)C2)c1 (configuration not stated) | 0 | - | 0 | - | - | -
CCc1ccc(C(=O)NNc2ccc(Cl)cc2)cc1 | 0 | 51 | 0 | 0 | 0 | 60
